This is an account of results in the RNAGym collection of RNA variant scans (doi:10.1002/anie.201605470).

The labels stand for the following.
B1: Osa-1-4 twister ribozyme (parent)
chain: CCGCCUAACACUGCCAAUGCCGGUCCCAAGCCCGGAUAAAAGUGGAGGGGGCGG

In this series the parent is B1. Nature of the series: self-cleavage, relative activity (ratio to wild type); higher = more cleavage; co-transcriptional. In short, it runs like this:
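A DNA template for a 54-nucleotide Oryza sativa twister ribozyme was synthesised with 97 % wild-type base and 1 % of each other base at the 48 positions downstream of the cleavage site. It was transcribed in vitro for 2 h at 37 °C, allowing co-transcriptional self-cleavage, then reverse-transcribed with a template-switching oligonucleotide, PCR-amplified and deep-sequenced. Cleavage status was scored from reads with or without upstream sequence. Relative activity is fraction cleaved normalised to wild type.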
Regarding G13C G34A, the self-cleavage worked out at 0.04.
Next, G13C G34C: 0.02; G13U G49C: 0.01.
Take G13U G49U: the self-cleavage amounted to 0.01.
Next, G13U G49A: 0.01.
Next, C14A G34C: 0.05.
The figure for C14A G34U is 0.05.
Regarding C14A G34A, the self-cleavage was 0.07.
As to G13C G45U, the self-cleavage was 0.01.
As for G13C G45C, the self-cleavage turned out to be 0.01.
With G13C G45A, the self-cleavage stood at 0.02.
The figure for G13U U12G is 0.14; for G13U U12A it is 0.02.
As to G13U U12C, the self-cleavage came out at 0.05.
Consider G13U U18G, for which the self-cleavage came to 0.05.
In the case of G13U U18A, the self-cleavage was found to be 0.03.
The figure for G13U U18C is 0.03.
C11U G51C: the self-cleavage amounted to 0.05.
Consider C11U G51A, for which the self-cleavage turned out to be 0.34.
In the case of C11U G51U, the self-cleavage turned out to be 0.12.
With U12C, the self-cleavage was found to be 0.66.
For the variant U12A, the self-cleavage turned out to be 0.99.
Regarding U12G, the self-cleavage turned out to be 0.55.
The figure for C14A C26A is 0.05; for C14A C26G it is 0.02; for C14A C26U it is 0.05.
As for U12A U37G, the self-cleavage amounted to 1.
As to U12A U37A, the self-cleavage turned out to be 0.71.
The figure for U12A U37C is 1.
The figure for G13U G35U is 0.03; for G13U G35A it is 0.03.
In the case of G13U G35C, the self-cleavage was found to be 0.03.
C11U U37C: the self-cleavage was 1.02.
Next, C11U U37A: 0.62; C11U U37G: 0.94; G13C G47C: 0.01.
Next, G13C G47A: 0.02.
As for G13C G47U, the self-cleavage came to 0.02.
As to G13U G42C, the self-cleavage came to 0.01.
In the case of G13U G42A, the self-cleavage stood at 0.02.
Next, G13U G42U: 0.01; U12C U43C: 0.08.
The figure for U12C U43G is 0.09.
Next, U12C U43A: 0.11; G13A: 0.17; G13C: 0.03.
As for G13U, the self-cleavage came out at 0.03.
On to U12A U18A, for which the self-cleavage was 0.91.
Turning to U12A U18C, the self-cleavage came out at 0.76.
Next, U12A U18G: 0.76; C14A G44C: 0.06; C14A G44U: 0.05.
Next, C14A G44A: 0.07; G13A G23C: 0.02.
The figure for G13A G23U is 0.02; for G13A G23A it is 0.04; for G13U G47U it is 0.02.
With G13U G47C, the self-cleavage was found to be 0.01.
The figure for G13U G47A is 0.02; for G13U G54C it is 0.02; for G13U G54U it is 0.04.
Next, G13U G54A: 0.03; G13U G45A: 0.02; G13U G45C: 0.01.
The figure for G13U G45U is 0.02; for G13A U24A it is 0.05; for G13A U24G it is 0.01.
Turning to G13A U24C, the self-cleavage came out at 0.04.
As for C14A C27G, the self-cleavage worked out at 0.03.
C14A C27U: the self-cleavage came to 0.04.
In the case of C14A C27A, the self-cleavage came to 0.07.
For C14A C25A, the self-cleavage was 0.05.
Next, C14A C25U: 0.07; C14A C25G: 0.02; C14A C20A: 0.12.
C14A C20G: the self-cleavage came to 0.03.
The figure for C14A C20U is 0.16.
Take C11U G54U: the self-cleavage was 0.79.
Turning to C11U G54C, the self-cleavage is 0.8.
C11U G54A: the self-cleavage is 0.78.
Regarding G13C G30C, the self-cleavage is 0.02.
As for G13C G30A, the self-cleavage worked out at 0.01.
Next, G13C G30U: 0.01; G13C G51U: 0.02.
As for G13C G51C, the self-cleavage was 0.01.
The figure for G13C G51A is 0.02; for G13C U37A it is 0.02; for G13C U37C it is 0.03.
As for G13C U37G, the self-cleavage amounted to 0.04.
Consider C14A G49C, for which the self-cleavage was determined as 0.01.
As to C14A G49A, the self-cleavage is 0.02.
The figure for C14A G49U is 0.03.
The figure for G13C G53U is 0.02.
For the variant G13C G53A, the self-cleavage amounted to 0.02.
With G13C G53C, the self-cleavage turned out to be 0.01.
Next, G13A G44U: 0.07.
Turning to G13A G44A, the self-cleavage was found to be 0.05.
For the variant G13A G44C, the self-cleavage is 0.08.
For C14A G19A, the self-cleavage worked out at 0.1.
The figure for C14A G19U is 0.07; for C14A G19C it is 0.04; for U12C U37C it is 0.44.
U12C U37G: the self-cleavage came out at 0.66.
The figure for U12C U37A is 0.51.
For G13U G23C, the self-cleavage is 0.
The figure for G13U G23U is 0.02.
As to G13U G23A, the self-cleavage was 0.02.
As for G13C G48A, the self-cleavage is 0.01.
For the variant G13C G48C, the self-cleavage was 0.02.
The figure for G13C G48U is 0.01.
For the variant C11U U24G, the self-cleavage turned out to be 0.06.
The figure for C11U U24A is 0.06; for C11U U24C it is 0.1; for C11U U43G it is 0.2.
The figure for C11U U43C is 0.26.
For the variant C11U U43A, the self-cleavage was found to be 0.62.
The figure for G13C G35C is 0.02; for G13C G35A it is 0.02.
Next, G13C G35U: 0.04; C14A C52G: 0.13.
Next, C14A C52A: 0.1; C14A C52U: 0.13.
With G13A G51C, the self-cleavage stood at 0.02.
Next, G13A G51A: 0.05; G13A G51U: 0.04.
Next, G13A U43A: 0.05; G13A U43G: 0.04.
The figure for G13A U43C is 0.05.
In the case of G13A G42A, the self-cleavage stood at 0.05.
Next, G13A G42C: 0.04; G13A G42U: 0.02; G13A G19A: 0.08.
Regarding G13A G19U, the self-cleavage was determined as 0.04.
The figure for G13A G19C is 0.03.
Turning to C14A C32G, the self-cleavage was determined as 0.03.
The figure for C14A C32A is 0.05; for C14A C32U it is 0.03; for G13C G19C it is 0.03.
For G13C G19U, the self-cleavage stood at 0.02.
Turning to G13C G19A, the self-cleavage came to 0.03.
Next, C14A G22U: 0.05; C14A G22A: 0.08.
The figure for C14A G22C is 0.02; for G13C U24G it is 0.01.
Next, G13C U24C: 0.03.
With G13C U24A, the self-cleavage stood at 0.02.
The figure for G13A G49U is 0.02.
For G13A G49A, the self-cleavage is 0.03.
As for G13A G49C, the self-cleavage is 0.02.
As for G13U U43G, the self-cleavage was found to be 0.04.
The figure for G13U U43C is 0.03.
Next, G13U U43A: 0.02.
The figure for U12A U43G is 0.09.
As for U12A U43A, the self-cleavage is 0.13.
Next, U12A U43C: 0.11.
For C14A G35A, the self-cleavage worked out at 0.12.
Next, C14A G35C: 0.05; C14A G35U: 0.09; G13A G53C: 0.03.
With G13A G53A, the self-cleavage came to 0.06.
The figure for G13A G53U is 0.05; for C14A G45U it is 0.03.
Next, C14A G45A: 0.04; C14A G45C: 0.01; U12G U37C: 0.55.
U12G U37G: the self-cleavage was determined as 0.52.
Next, U12G U37A: 0.6.
